In ChEMBL document CHEMBL1153564 (Antimicrob Agents Chemother, 2008):
≈ marks a conversion by molar mass, not a printed value. Calls of active or inactive are those of the source. No cut-off for these calls is given here. Starred links: 1 amine or outer side, 2 acyl side, 3 side chain; linkers in the order of their positions; H or OH if unused. Positions of bridges follow the written chain, without caps; N, C: chain ends. Non-standard residues stand in square brackets, D forms with d. Residues, ends and D or L forms follow the SMILES beside them. *: point of attachment. pTerphenylCO(4''-OnC5H11) = CCCCCOc1ccc(-c2ccc(-c3ccc(C(=O)*)cc3)cc2)cc1; Orn(4R-OH,5R-OH) = O=C([C@H](C[C@@H](O)[C@@H](O)N[*:3])N[*:1])[*:2]; hTyr(3S-OH,4S-OH) = N[C@H](C(=O)O)[C@H](O)[C@@H](O)c1ccc(O)cc1; Pro(3S-OH,4S-Me) = C[C@H]1CN[C@H](C(=O)O)[C@H]1O; Hyp = O=C(O)[C@@H]1C[C@@H](O)CN1

Experiments:
Serum [1] = test: Fraction unbound in Candida albicans K-1 infected neutropenic ICR/Swiss mouse serum at 5 mg/kg, ip administered 2 hrs postinfection as single dose; format: ADME, organism-based; design: dose 5 mg/kg, route intraperitoneal; settings: in vivo
Nakaseomyces glabratus [2] = test: Antifungal activity against Candida glabrata 570 assessed as complete growth inhibition after 24 hrs by CLSI end point method; format: functional; settings: Nakaseomyces glabratus, 570, 24 h
Method in brief: (§1)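 Two end points were read against the drug-free control well: partial growth inhibition (the CLSI end point) and complete inhibition. Run in duplicate on four separate occasions; the value is the mean. Drug stock was made in DMSO and diluted in 0.9% NaCl.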

Nakaseomyces glabratus [3] = test: Antifungal activity against Candida glabrata 513 assessed as partial growth inhibition after 24 hrs by CLSI end point method; format: functional; settings: Nakaseomyces glabratus, 513, 24 h; method in brief: as §1
Serum [4] = test: Fraction unbound in Candida albicans K-1 infected neutropenic ICR/Swiss mouse serum at 20 mg/kg, ip administered 2 hrs postinfection as single dose measured after 12 hrs; format: ADME, organism-based; design: dose 20 mg/kg, route intraperitoneal; settings: in vivo
Candida albicans [5] = test: Antifungal activity against Candida albicans K-1 infected in neutropenic ICR/Swiss mouse candidiasis model assessed as prolongation of fungal growth suppression at 20 mg/kg, ip administered 2 hrs postinfection as single dose by time-kill assay; format: functional; settings: route intraperitoneal
Method in brief: (§2)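 Single ip dose (20, 5 or 1.25 mg/kg) given 2 h after iv infection of neutropenic mice with K-1. Three treated and three control mice were sampled at intervals over 96 h for kidney CFU. PAFE is the time for treated burden to rise 1 log10 after serum levels fall below MIC, minus the same time in controls. Free drug was taken as 1%.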

Nakaseomyces glabratus [6] = test: Antifungal activity against Candida glabrata 33616 assessed as partial growth inhibition after 24 hrs by CLSI end point method; format: functional; settings: Nakaseomyces glabratus, 33616, 24 h; method in brief: as §1
Nakaseomyces glabratus [7] = test: Antifungal activity against Candida glabrata 34341 assessed as partial growth inhibition after 24 hrs by CLSI end point method; format: functional; settings: Nakaseomyces glabratus, 34341, 24 h; method in brief: as §1
Nakaseomyces glabratus [8] = test: Antifungal activity against Candida glabrata 33616 assessed as complete growth inhibition after 24 hrs by CLSI end point method; format: functional; settings: Nakaseomyces glabratus, 33616, 24 h; method in brief: as §1
Candida albicans [9] = test: Antifungal activity against Candida albicans 98-17 infected in neutropenic ICR/Swiss mouse candidiasis model assessed as fungal count per kidney administered 2 hrs postinfection measured up to 48 hrs; format: functional
Method in brief: (§3)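 Untreated neutropenic mice infected via the tail vein (inoculum about 6.1 log10 CFU/ml, 0.1 ml). Growth is the rise in kidney CFU over 48 h. Kidneys were homogenised, serially diluted 1:10 and plated on SDA for 24 h at 35°C. Mean of three mice.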

Nakaseomyces glabratus [10] = test: Antifungal activity against Candida glabrata 33616 infected in neutropenic ICR/Swiss mouse candidiasis model assessed as fungal count per kidney administered 2 hrs postinfection measured up to 48 hrs; format: functional
Method in brief: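 Female ICR/Swiss mice (23–27 g) made neutropenic with cyclophosphamide s.c. (150 mg/kg day −4, 100 mg/kg day −1, 100 mg/kg day +2). Infected by tail vein with 0.1 ml inoculum (~6.1 log10 CFU/ml). Kidneys of untreated mice were homogenised and plated on SDA for 24 h at 35°C. Growth over 48 h is given as log10 CFU/kidney.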

Candida albicans [11] = test: Antifungal activity against Candida albicans K-1 infected in neutropenic ICR/Swiss mouse candidiasis model assessed as prolongation of fungal growth suppression at 5 mg/kg, ip administered 2 hrs postinfection as single dose by time-kill assay; format: functional; settings: route intraperitoneal; method in brief: as §2
Nakaseomyces glabratus [12] = test: Antifungal activity against Candida glabrata 5376 infected in neutropenic ICR/Swiss mouse candidiasis model assessed as reduction of […] in kidney at 20 mg/kg, ip administered 2 hrs postinfection as single dose measured within 1 to 4 hrs post dosing by time-kill assay; format: functional, organism-based; design: dose 20 mg/kg
Method in brief: (§4)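 Neutropenic mice were infected i.v. and 2 h later given a single i.p. dose (1.25, 5 or 20 mg/kg). Groups of three treated and three control mice were killed at intervals over 96 h, and kidney CFU were counted on SDA (limit 100 CFU/ml). The post-antifungal effect is t − c: the time for a 1 log10 CFU/kidney increase once serum levels fall below the MIC in treated mice, minus the same time in controls.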

Nakaseomyces glabratus [13] = test: Antifungal activity against Candida glabrata 5376 infected in neutropenic ICR/Swiss mouse candidiasis model assessed as suppression of fungal regrowth at 20 mg/kg, ip administered 2 hrs postinfection as single dose by time-kill assay; format: functional, organism-based; design: dose 20 mg/kg; method in brief: as §4
Candida albicans [14] = test: Antifungal activity against Candida albicans K-1 infected in neutropenic ICR/Swiss mouse candidiasis model assessed as reduction of […] in kidney at 1.25 mg/kg, ip administered 2 hrs postinfection as single dose measured after 96 hrs post dosing by time-kill assay; format: functional, organism-based; design: dose 1.25 mg/kg
Method in brief: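 Neutropenic mice given a single ip dose (1.25, 5 or 20 mg/kg) 2 h after tail-vein infection. Kidneys from 3 mice per time point collected nine times over 96 h. Homogenates serially diluted 1:10 and plated on SDA, 24 h at 35°C. Detection limit 100 CFU/ml.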

Nakaseomyces glabratus [15] = test: Antifungal activity against Candida glabrata 5376 infected in neutropenic ICR/Swiss mouse candidiasis model assessed as dose required to maintain […] of 3.71 +/- 0.21 log10CFU per kidney administered intraperitoneally every 24 hrs up to 4 days measured per 96 hrs
Nakaseomyces glabratus [16] = test: Antifungal activity against Candida glabrata 34341 infected in neutropenic ICR/Swiss mouse candidiasis model assessed as dose required to maintain […] of 1.83 +/- 0.54 log10CFU per kidney administered intraperitoneally every 24 hrs up to 4 days measured per 24 hrs; format: functional
Candida tropicalis = test: Antifungal activity against Candida tropicalis 98-234 assessed as complete growth inhibition after 24 hrs by CLSI end point method; format: functional; settings: 98-234, 24 h
[17] = Protein binding in Candida albicans K-1 infected neutropenic ICR/Swiss mouse serum after 30 mins by arithmetic dilution method; format: ADME, organism-based; settings: read-out: PB (converted)
Candida albicans [18] = test: Antifungal activity against Candida albicans K-1 infected in neutropenic ICR/Swiss mouse candidiasis model assessed as fungal count per kidney administered 2 hrs postinfection measured up to 48 hrs; format: functional; method in brief: as §3
Candida albicans [19] = test: Antifungal activity against Candida albicans after 24 hrs by broth microdilution method; format: functional
Candida albicans [20] = test: Antifungal activity against Candida albicans 580 infected in neutropenic ICR/Swiss mouse candidiasis model assessed as fungal count per kidney administered 2 hrs postinfection measured up to 48 hrs; format: functional; method in brief: as §3
Candida albicans [21] = test: Antifungal activity against Candida albicans K-1 infected in neutropenic ICR/Swiss mouse candidiasis model assessed as […] burden per kidney administered intraperitoneally every 16 hrs up to 4 days measured per 96 hrs; format: functional; settings: K-1, Kidney, ip
Method in brief: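 Neutropenic mice were infected iv with C. albicans K-1 2 h before therapy. Total doses of 1.25, 5, 20, 80 and 320 mg/kg/96 h were split into 1, 2, 4 or 6 ip doses (q96h, q48h, q24h, q16h), three mice per regimen. Effect is the log10 CFU/kidney relative to untreated controls at 96 h. Static and 1-log doses were taken from a Hill model fit.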

Nakaseomyces glabratus [22] = test: Antifungal activity against Candida glabrata 32930 assessed as complete growth inhibition after 24 hrs by CLSI end point method; format: functional; settings: Nakaseomyces glabratus, 32930, 24 h
Method in brief: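 CLSI M27-A2 broth dilution. Two end points read against the drug-free control well: partial inhibition (CLSI end point) and complete inhibition. Run in duplicate on four separate occasions; value is the mean. Drug stock in DMSO, diluted in 0.9% NaCl.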

Compound: CCCCCOc1ccc(-c2ccc(-c3ccc(C(=O)N[C@H]4C[C@@H](O)[C@@H](O)NC(=O)[C@@H]5[C@@H](O)[C@@H](C)CN5C(=O)[C@H]([C@@H](C)O)NC(=O)[C@H]([C@H](O)[C@@H](O)c5ccc(O)cc5)NC(=O)[C@@H]5C[C@@H](O)CN5C(=O)[C@H]([C@@H](C)O)NC4=O)cc3)cc2)cc1 [ANIDULAFUNGIN] ({pTerphenylCO(4''-OnC5H11)}-[Orn(4R-OH,5R-OH)]T[Hyp][hTyr(3S-OH,4S-OH)]T[Pro(3S-OH,4S-Me)]; lactam 1-C)
- Fu (Serum [1]): 1%
- MIC (Nakaseomyces glabratus [2]): 0.12 µg/mL (≈ 0.105 µM)
- MIC (Nakaseomyces glabratus [3]): 0.06 µg/mL (≈ 0.0526 µM)
- Fu (Serum [4]): 1%
- Activity (Candida albicans [5]): >96 h
- MIC (Nakaseomyces glabratus [6]): 1 µg/mL (≈ 0.877 µM)
- MIC (Nakaseomyces glabratus [7]): 0.12 µg/mL (≈ 0.105 µM)
- MIC (Nakaseomyces glabratus [8]): 2 µg/mL (≈ 1.75 µM)
- log10cfu (Candida albicans [9]): 4.3
- log10cfu (Nakaseomyces glabratus [10]): 1.81
- Activity (Candida albicans [11]): >96 h
- Activity (Nakaseomyces glabratus [12]): Active
- Activity (Nakaseomyces glabratus [13]): Active
- Activity (Candida albicans [14]): Active
- Activity (Nakaseomyces glabratus [15]): 17.6 mg/kg
- Activity (Nakaseomyces glabratus [16]): 6.9 mg/kg
- MIC (Candida tropicalis): 0.12 µg/mL (≈ 0.105 µM)
- fraction unbound at 0.5 h [17]: 0.2
- log10cfu (Candida albicans [18]): 4
- MIC90 (Candida albicans [19]): 0.06 µg/mL (≈ 0.0526 µM)
- log10cfu (Candida albicans [20]): 3.4
- ED50 (Candida albicans [21]): 8.74 mg/kg
- MIC (Nakaseomyces glabratus [22]): 0.12 µg/mL (≈ 0.105 µM)
